Measured values taken from ChEMBL document CHEMBL4513216, “Probing the Open Global Health Chemical Diversity Library for Multistage-Active Starting Points for Next-Generation Antimalarials” (ACS Infect Dis, 2020).

Experiment: Toxicity liver stage against HepG2, at 10uM
Format: cell-based
Parameters: test concentration 10 uM, cell line HepG2-A16-CD81EGFP
Conditions: human, HepG2-A16-CD81EGFP cells; read-out: INHIBITION
Method in brief: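 Uninfected HepG2-A16-CD81EGFP cells, 3 × 10^3 per well, 1536-well, plated on prespotted compound at 10 μM final, parasite-free screening media added to match infected plates; puromycin 10 μM positive, DMSO 0.5% negative; run in parallel with 48 h PbLuc assay at 37 °C, 5% CO2; viability by CellTiter-Glo luminescence, normalized to controls.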

Structure (SMILES)	cytotoxicity at 10 µM [%]
Cc1c(CN2CCCC2(C)C(=O)N2CCOCC2)cnn1C (centres undefined)	-6.29
CCN(CC)C(CNC(=O)c1ccnc(N(C)C)c1)c1ccsc1 (centres undefined)	-149
O=C(c1ccoc1)N(Cc1ccccn1)C1CC1	-15
O=C1NCC[C@]12CN(Cc1ccncc1)C[C@H]2c1ccccc1	-147
Cn1cc(CN2CCC[C@]3(C(=O)O)CN(c4cnccn4)CC[C@@H]23)cn1	-0.226
CCN(Cc1cccc(-c2ccncc2)c1)S(C)(=O)=O	-14
CC(C)CCN1CCNC(=O)C1CC(=O)NCCc1cc(O)ncn1 (centres undefined)	-0.806
Cc1ccc(S(=O)(=O)NC(CO)CC(C)C)cc1N(C)C (centres undefined)	-0.996
COCc1noc(CN2CCC3(CC2)[C@H](O)C[C@@H]3OC)n1	0.0851
CCc1[nH]ncc1C(=O)N1CCCC(n2nc(C)cc2C)C1 (centres undefined)	-15.6
O=S(=O)(NC1=NCN(CCc2cccs2)CN1)c1ccc(Cl)cc1	-2.03
COCCn1cc(C(=O)N2CCCC2c2cccs2)c2ccccc21 (centres undefined)	23.7
NC(=O)c1cc(CC2CCCN(Cc3cnccn3)CC2)ncn1 (centres undefined)	-3.97
Cc1cnn(CC2CCCN2C(=O)Cc2n[nH]c3ccccc23)c1 (centres undefined)	-9.16
CCn1cnnc1CNC(=O)c1ccc(Cl)cc1I	-6.31
CCc1ccc(CN(C(=O)CCn2cc(S(N)(=O)=O)cn2)C2CC2)cc1	6.37
CC(C)(C)OC(=O)NCC1CCCCN1Cc1cccc(C(N)=O)c1 (centres undefined)	-2.27
Cc1nc(C)n(CC2CCCN(c3ncnc4[nH]ccc34)C2)n1 (centres undefined)	12.8
CN(C)S(=O)(=O)NCc1nc(-c2cccc(F)c2)c(-c2ccccn2)[nH]1	-7.76
Cc1nc(NC(=O)c2c(-n3cnnn3)sc3c2CCCC3)sc1C	2.03
CS(=O)(=O)c1ccc(CNC[C@H]2COCc3nc4ccccc4n32)cc1	-1.28
COCCO[C@H]1CCN(C(=O)c2cc(C)on2)[C@H]1Cc1ccccc1	8.22

Structure (SMILES)	cytotoxicity at 10 µM [%]
CN(Cc1n[nH]c2c1CCC2)C(=O)c1cccc(CCC(C)(C)O)c1	3.01
COCc1nc(CNc2cc(C)on2)cs1	4.05
c1cnc(N2CCN(CCn3ccnc3-c3c[nH]cn3)CC2)nc1	2.14
Cc1noc(CCCC(=O)NC(C)c2ccc(Cl)s2)n1 (centres undefined)	-9.48
Cc1c(C(=O)NC2CCCC2)nnn1-c1ccccc1	11.4
CN(C)C[C@H]1OC[C@@H]2CCN(C(=O)NCc3cccc(F)c3)C[C@@H]21	6.98
CCc1nccn1C1CCCN(C(=O)Cc2n[nH]c3ccccc23)C1 (centres undefined)	-0.337
CC(C)(C)S(=O)(=O)c1ccc(N2CCN(c3ccccc3)CC2)nn1	-4.81
C=C(C)COc1ccc(C(=O)NCC2CC(CC)=NO2)cc1 (centres undefined)	-48.2
COCC1CN(C(=O)c2ccnnc2)Cc2c1cnn2C (centres undefined)	-3.09
COc1ccc(CN2CCOC(CCc3ccnc(N)c3)C2)cc1 (centres undefined)	13.3
CC(Cc1ccccc1F)C(=O)Nc1cccc(OCC(N)=O)c1 (centres undefined)	-1.34
CCN(CC)C(=O)NCCc1ccn(-c2ccccc2)n1	-14
Cc1cnn(CC2CN(Cc3nc(-c4ccco4)no3)CCO2)c1 (centres undefined)	-20.3
O=C(CCc1ccccn1)N1CCc2cc(Cl)cc(Cl)c2C1	-40.9
CCC(CO)N(Cc1ccco1)Cc1c(C)nn(C)c1Cl (centres undefined)	7.4
CCOCC1CN(C(=O)c2ccoc2)Cc2nn(C)cc21 (centres undefined)	0.254
Fc1ccc(CNCC2OCCc3cn(CC4CC4)nc32)cc1 (centres undefined)	0.925
Cn1cc(CN2C[C@@H]3COC[C@]3(C(=O)NCc3ccccn3)C2)cn1	-1.07
NC(=O)C1CCCN1CCCc1ccc(C(F)(F)F)cc1 (centres undefined)	0.936
COc1nc(N2CCC(CC(N)=O)CC2)ncc1Br	2.99
COC(=O)c1ccc(N2CCN(CCC(=O)NC(N)=O)C(C)C2)cc1 (centres undefined)	-6.39

Structure (SMILES)	cytotoxicity at 10 µM [%]
CN(C)C(=O)Cn1cc(C(=O)N2CCCc3cccc(F)c32)nn1	1.81
COc1ccc(C(NCc2cccc(C#N)c2)C(C)C)cc1 (centres undefined)	17
O=C(CN(CC(O)c1ccc(F)cc1)C1CC1)Nc1cccnc1 (centres undefined)	-4.19
COCCn1cnnc1C1CCCN(c2cnccn2)C1 (centres undefined)	-2.22
Cc1nc(N2CCN(C(=O)C(C)(C)C)CC2)cc(-n2cnc(C)c2C)n1	-23.2
Cc1nc2ccccc2nc1CN(C)CC1CCCN1c1cccnn1 (centres undefined)	7.17
CC(C)=CCN1CCN(C(=O)c2cc(C(C)C)no2)[C@H]2CS(=O)(=O)C[C@H]21	-7.86
Cc1ccc(OCC(C)NS(C)(=O)=O)cc1 (centres undefined)	14.8
CN(C)[C@@H]1CCN(C(=O)Cc2cccs2)[C@H]1Cc1ccncc1	-70.1
COc1cccc(N2CCN(CCC(=O)NC3CCCC3)CC2)c1	-5.93
Cn1ccc(C(=O)N2CCC3(CC2)CC(Nc2cnccn2)CO3)n1 (centres undefined)	4.35
Cc1nnc([C@@]23CCO[C@@H]2CCN(Cc2scnc2C)C3)o1	-111
CCOC(=O)Cn1ccc2cc(NC(=O)N3CCSCC3)ccc21	9.68
CC(C)N1CCCC(C(=O)NCc2noc(Cc3ccccc3)n2)C1 (centres undefined)	-1.49
Cc1cc(C)nc(NC2CCC(=O)N(C)C2)n1 (centres undefined)	-4.83
CCN(CCO)C(=O)Nc1ccc(OCCOC)nc1	-5.71
Cc1nc(C)n(CC2CCCN(Cc3noc(C)n3)C2)n1 (centres undefined)	-1.87
c1csc(CN2CCC3(CCCN(c4nncs4)C3)C2)n1 (centres undefined)	-144
CCc1ncc2c(n1)CN(CCCOc1ccc(C#N)cc1)CC2	16.4
O=C1CCCN1CCCN1CCCCC1Cn1cncn1 (centres undefined)	-0.358
Cc1cnn(CC2CCCCN2CC(=O)Nc2cccnc2)c1 (centres undefined)	3.5
CC(C)(C)c1noc(CN2CCN(C(=O)c3cccs3)CC2)n1	-5.82

Structure (SMILES)	cytotoxicity at 10 µM [%]
O=C(Cc1c[nH]c(=O)[nH]c1=O)N1CCC2(CCC(=O)N(C3CC3)C2)CC1	-44.5
COc1cc(C2CC(=O)Oc3cc(C)[nH]c(=O)c32)ccc1OCC(=O)O (centres undefined)	-4.23
O=C(CCc1ccccc1)N1CCN(C(=O)c2ccc[nH]2)CC1	-5.04
Cc1ccc(C(=O)N2C[C@H]3CCC[C@@]3(COCC3CCOCC3)C2)o1	-66.3
Cc1ccc2c(c1)nc1n2[C@@H](CNC(=O)c2cccnc2)COC1	5.29
Cn1cc(CNCCNC(=O)Cc2ccccc2)c(-c2cccnc2)n1	13.1
CCn1c(C)nc2cc(NC(=O)CC3CCN(S(C)(=O)=O)CC3)ccc21	4.39
CCOC(=O)NC(CNC(=O)c1ccccn1)CC(C)C (centres undefined)	10.2
COCC(=O)N1CCC(C(=O)N(C)C(C)c2ccon2)CC1 (centres undefined)	1.28
CN1CCC2(CC1)Cc1ccccc1CN(C(=O)CN)C2	-1.63
CCCn1nnnc1COc1cc(OC)ccc1C(=O)OC	-2.04
CCCc1n[nH]c(C2CN(C(=O)c3ccc(C)[nH]c3=O)CCO2)n1 (centres undefined)	0.238
c1csc(-c2nc(CNC3CCc4ncnn4C3)co2)c1 (centres undefined)	-5.69
Nc1no[n+]([O-])c1C(=O)NCc1ccco1	2.94
COc1cc(C(=O)NCCc2cccc(C)c2)on1	0.572
Oc1nc(N2CCOCC2)nc2c1CCN(Cc1ccc(F)cc1)CC2	-4.14
Cc1nc(-c2ccco2)ccc1C(=O)NCC(=O)N1CCCCC1	-7.76
CCc1nnc(Nc2cccc(C3CCN(CCO)CC3)n2)s1	-6.41
CCN1CCN(C2CCN(Cc3nnc(C(C)C)o3)CC2)C1=O	-0.677
Cc1ncc(CNC2CC(=O)N(CCc3cccc(Cl)c3)C2)n1C (centres undefined)	-133
Cc1cc(Cl)ccc1C(=O)N1C[C@H](C2CC2)[C@@H](N)C1	-46.6
COCC1CN(C(=O)Cc2ccccn2)Cc2ncn(C)c21 (centres undefined)	1.73

Structure (SMILES)	cytotoxicity at 10 µM [%]
Cc1cc(C(=O)N2CCc3[nH]nc(-c4ccc5c(c4)OCO5)c3C2)no1	-137
Cc1cnc2n(c1=O)CC(C(=O)NC1CC1)CS2 (centres undefined)	-18.3
O=C(CN(C1=NCCCC1)c1ccccc1)c1ccc(OC(F)F)cc1	2.88
CC(C)(NC(=O)NCc1cccc(Br)c1)C(=O)O	9.13
COc1cc(C(C)NCc2c[nH]nc2C)ccc1OCCO (centres undefined)	-7.47
CN(CCCOc1ccccc1Cl)C(=O)CN1C[C@H]2CC[C@@H](CC1=O)N2	-11.9
CCC(CN1CCCCC1)NC(=O)C1(c2ccc(F)cc2)CC1 (centres undefined)	1.69
O=C(c1csc2nc(-c3ccc(Cl)cc3)cn12)N1CCCC(CO)C1 (centres undefined)	2.2
CCS(=O)(=O)N1CC[C@H]2OCC[C@@]2(C(=O)NC)C1	-72.6
Cc1ccc2c(c1)OC(C)(C)CC2NC(=O)C1CCN(C)CC1 (centres undefined)	-1.71
Cc1nccn1CCC(=O)N1CCC2(CCC(=O)N(CC3CC3)C2)CC1	-8.46
COc1cc(OC)cc(C(=O)NCC(c2cccn2C)N2CCCC2)c1 (centres undefined)	11.2
Cc1nc(CCN(C)C(=O)CN2C(=O)OC[C@@H]2c2ccccc2)no1	-42.2
C=Cn1cc(CN2CCC(c3ncc(Cl)cc3S(C)(=O)=O)CC2)c(C)n1	7.38
Cc1ccc([C@@H]2CN(C(=O)c3cccnn3)C[C@H]2NC(=O)C2CC2)cc1	-17.7
COc1ccc(-c2cccc(CC3(C(=O)O)CCOCC3)c2)cc1	-34.3
COc1cc(F)c(CN2CCN(CC(C)C)C(=O)C2C)cc1OC (centres undefined)	1.63
CC(C)(C)S(=O)(=O)CCNC(=O)NCCCc1cccc(F)c1	17
CN(C)C(=O)CN1C[C@H]2CN(Cc3cccc(F)c3)C(=O)[C@H]2C1	-79.5
Cc1cc(Br)c(O)c(-c2nc(N3CCOCC3)sc2C)c1	74.4
O=C(C1CCC1)N1C[C@@H]2CN(c3ccccc3)C(=O)[C@@H]2C1	1.05
